LMPTP inh: blocks human LMPTP phosphatase; inhibition, % at 20 µM; recombinant LMPTP-A, OMFP fluorogenic substrate, fluorescence intensity; 0.22% of 360,000 active; P24666;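 active means compounds that cut the enzyme signal by at least half of the control window in the single-dose screen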;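 further: plate controls were DMSO wells with enzyme plus substrate for no effect and substrate without enzyme for full effect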
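Buffer or medium: Bis-Tris pH 6.0, DTT, detergent; Assay system: LMPTP-A enzyme; Quantity: 0.625 nM enzyme; Detection: endpoint fluorescence intensity; Times: 50 min dark incubation at room temperature; Controls: substrate-only low control, DMSO enzyme-plus-substrate high control; Doses: single 20 µM dose; Read-out: percent inhibition versus substrate-only and uninhibited controls; Reagent: 400 µM OMFP.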
Scp-1 inhibitor: blocks human Scp-1 phosphatase activity | inhibition, % at 20 µM | 0.88% of 340,000 active | Q9GZU7 | AID 493091 | Recombinant Scp1, phosphopeptide, malachite green phosphate absorbance;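 active means inhibition above about 50% at 20 µM, limit read from the data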;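 further: plate controls were DMSO wells with enzyme for no effect and wells lacking enzyme for full effect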
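System: SCP-1 catalytic domain; Reagent: Phospho 17-mer peptide substrate; Doses: one concentration, 20 µM, with 1.0% DMSO; Incubation: 45 min room-temperature reaction, 5 min colour, 30 min stabiliser; Signal: Phosphate-binding colour reagent, absorbance read at 630 nm.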
DNMT1 inh: blocks human DNA methyltransferase DNMT1 | P26358 | DNMT1 molecular beacon, Hinp1I cleavage, fluorescence | inhibition (reported as % activation of signal), % at 10 µM | 0.83% of 360,000 active; in the data active means inhibition above about 50%
STEP block: STEP (human) phosphatase inhibition. 0.25% of 360,000 active. recombinant STEP, OMFP fluorogenic substrate, fluorescence. P54829. AID 588621. inhibition, % at 20 µM;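 active means inhibition at 20 µM, scaled per plate between control wells, above about 37%, limit read from the data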;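 further: 0% = DMSO with enzyme and substrate and 100% = substrate only without enzyme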
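Assay system: isolated STEP enzyme / Timing: 20 min at room temperature, dark / Doses: 20 µM, 1% DMSO / Technique: fluorescence intensity, excitation 480 nm, emission 540 nm / Reagent: fluorogenic phosphatase substrate OMFP at 25 µM final / Measure: percent inhibition scaled to no-enzyme and uninhibited-enzyme controls, plate-pattern corrected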
GRK2 aptamer HTS: blocks RNA aptamer binding to human GRK2. AID 488847. P25098. bead flow cytometry, FAM-aptamer displacement from GRK2. inhibition of aptamer binding, % at 10 µM. 0.59% of 330,000 active;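 active means inhibition of aptamer binding above 40%, roughly 3 SD of noise, on plates passing a quality check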;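 further: median bead fluorescence of bound FAM aptamer so fluorescent compounds give negative values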
Target sequence (P25098 whole entry, looked up): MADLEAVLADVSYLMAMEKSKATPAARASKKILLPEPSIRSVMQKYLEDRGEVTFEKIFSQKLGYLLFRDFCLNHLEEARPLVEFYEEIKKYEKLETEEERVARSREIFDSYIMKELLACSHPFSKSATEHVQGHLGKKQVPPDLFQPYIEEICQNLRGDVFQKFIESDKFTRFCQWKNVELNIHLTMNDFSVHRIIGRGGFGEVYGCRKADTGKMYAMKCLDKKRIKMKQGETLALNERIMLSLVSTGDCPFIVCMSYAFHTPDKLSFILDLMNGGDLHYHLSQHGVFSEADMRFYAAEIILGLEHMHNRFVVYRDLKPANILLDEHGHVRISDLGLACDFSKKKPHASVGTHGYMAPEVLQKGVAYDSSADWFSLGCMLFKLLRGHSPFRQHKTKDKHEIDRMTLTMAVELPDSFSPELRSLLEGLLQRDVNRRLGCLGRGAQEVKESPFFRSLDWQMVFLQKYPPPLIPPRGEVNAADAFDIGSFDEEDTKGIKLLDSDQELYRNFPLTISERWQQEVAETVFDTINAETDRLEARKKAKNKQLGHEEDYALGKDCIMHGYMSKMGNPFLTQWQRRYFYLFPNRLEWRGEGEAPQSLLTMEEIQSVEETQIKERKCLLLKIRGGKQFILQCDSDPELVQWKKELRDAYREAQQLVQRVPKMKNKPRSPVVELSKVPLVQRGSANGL
SUMO1-SIM PPI: modulators of human SUMO1-mediated protein-protein interactions. P63165. SUMO1 binding to a labelled peptide, TR-FRET, 1 h. inhibition, % at 20 µM. 0.33% of 360,000 active. AID 602429; in the data active means inhibition above about 37%
Target sequence (P63165 whole entry, looked up): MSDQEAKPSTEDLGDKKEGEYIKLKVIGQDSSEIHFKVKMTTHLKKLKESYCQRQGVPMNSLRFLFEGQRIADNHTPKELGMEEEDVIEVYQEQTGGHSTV
GRK2 inh confirm: human GRK2 inhibition confirmation, cherry pick 1. shares compounds with GRK2 aptamer HTS. bead-bound GRK2, FAM-aptamer displacement, flow cytometry. aptamer displacement, % at 10 µM. 4% of 2,000 active;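 active means aptamer displacement above 40%, near three times the noise of non-fluorescent compounds, on plates passing quality checks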;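 further: negative values mostly reflect intrinsic compound fluorescence rather than true enhancement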
FAM quench CP1: aptamer fluorescence quenching in GRK2 counter-screen. 2,000 tested, under 10 active. fluorescence response (% of DMSO), % at 10 µM. AID 504580. shares compounds with GRK2 aptamer HTS. Carboxyfluorescein RNA aptamer on beads, flow cytometry quenching; active compounds read low;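 active means compounds that quench the bead-bound fluorescent RNA probe, cutting fluorescence to under half of the solvent control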;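 further: counterscreen run without GRK2 so only probe quenching by compound is measured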
GRK2 confirm 2: confirmation of human GRK2 inhibitors binding RNA aptamer site | shares compounds with GRK2 aptamer HTS | bead-bound GRK2, FAM-aptamer displacement, flow cytometry | inhibition of aptamer binding, % at 10 µM | 360 tested, under 10 active | AID 504782;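 active means inhibition of aptamer binding above 40%, about triple the noise seen with nonglowing compounds, on plates passing quality control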;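 further: negative values mostly come from compounds that fluoresce themselves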
FAM quench SP: counter-screen for GRK2 binding hits: quenchers of fluorescent RNA aptamer. shares compounds with GRK2 aptamer HTS. carboxyfluorescein RNA aptamer beads, flow cytometry quenching; active compounds read low. fluorescence response vs DMSO, % at 10 µM. 360 tested, under 10 active. AID 588494;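 active means response vs DMSO under 50%, meaning signal dropped by over half, treated as fluorescence quencher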;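 further: labelled aptamer on streptavidin beads without GRK2 as a quench counter-screen; 100% = bead fluorescence of DMSO wells and lower means quenching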
* hit, by the source's call; ? = inconclusive; / = not tested or not shown. This is a sample that favours compounds with a hit; in the whole collection about 2.1% have one here.

SMILES | LMPTP inh | Scp-1 inhibitor | DNMT1 inh | STEP block | GRK2 aptamer HTS | SUMO1-SIM PPI | GRK2 inh confirm | FAM quench CP1 | others
O=S(=O)(c1cccc(Cl)c1Cl)N1CCCCC1 | -2 | 2 | 0 | 0 | 82* | 2 | 0 | 101
CC(C)NC(=O)NC(=O)CSc1nnc(COc2ccccc2Cl)o1 | -1 | -7 | 2 | -2 | 71* | 0 | -3 | 103
O=c1c2c([N+](=O)[O-])cc([N+](=O)[O-])cc2nc2ccccn12 | 0 | 9 | 6 | 1 | 69* | -10 | -1 | 98
COc1cccc(-c2cnc3c(NC(C)=O)cc(-c4cccc(C(=O)NCCN(C)C)c4)cn23)c1 | -5 | / | -9 | 0 | / | -56 | / | /
O=C(CCS(=O)(=O)c1ccccc1)Nc1ccccn1 | 0 | 13 | 4 | 4 | 76* | -1 | 2 | 101
C=CCNc1ncnc2c1ncn2[C@H]1CN(Cc2cc(OC)c(OC)c(OC)c2)C[C@@H](CO)O1 | -2 | / | 3 | 0 | / | -2 | / | /
COc1ccccc1-c1nnc(SCC(=O)N2CCC(C)CC2)o1 | -1 | -14 | -1 | -1 | 4 | -1 | / | /
CCCS(=O)(=O)NC(=O)C1(C)CCCN(C(=O)c2cc(F)ccc2C)C1 (centres undefined) | -2 | / | 0 | 0 | / | 0 | / | /
COc1cc([N+](=O)[O-])c2nc(C(=O)O)ccc2c1 | 0 | -8 | -11 | -1 | / | -25 | / | /
Cc1ccsc1C(=O)N1CCC1(C)C(=O)NCCC#N (centres undefined) | 0 | / | 4 | -1 | / | -3 | / | /
O=C(CCS(=O)(=O)c1ccccc1)Nc1nnc(C(F)(F)F)s1 | -1 | 21 | 16 | 6 | 25 | 10 | 9 | 102
CC(=O)c1cccc(NC(=O)c2cccc(NC(=O)c3ccco3)c2)c1 | -2 | -2 | -4 | 0 | 6 | 1 | / | /
COC(=O)c1cc(Nc2cc(C)c3c(O)cccc3n2)cc(C(=O)OC)c1 | 43 | 0 | -14 | 2 | 1 | 9 | / | /
COc1ccccc1NC(=O)Nc1ccc(NC(=O)c2ccccc2O)cc1 | 2 | -4 | -2 | -3 | 92* | 12 | 4 | 101
CCN(CC)C(=O)C1=C(C)N(Cc2ccc(C(C)(C)C)cc2)C(=O)C(CC(=O)NCCCN(C)C)C1 (centres undefined) | 0 | / | -24 | -1 | / | 0 | / | /
C=C(C)CSc1nc2sc3c(c2c(=O)n1-c1ccc(C)cc1)CCN(C)C3 | 1 | -6 | 1 | 2 | / | -17 | 0 | 101
Clc1ccc(NN(Cc2ccncc2)c2ccc(Cl)cc2)cc1 | 4 | / | -17 | -2 | / | 4 | / | /
COc1ccc(C(=O)N/C(=C\c2cn(C)c3ccccc23)C(=O)N2CCOCC2)cc1OC | 0 | -5 | -2 | 0 | 57* | 1 | -3 | 102
Cc1nc2ccccn2c(=O)c1NC(=O)c1ccc2c(c1)OCO2 | -1 | / | 0 | -1 | / | -6 | / | /
Cc1ccc(-c2ccc(CCC(=O)O)n2CC(=O)O)cc1 | -1 | 21 | 19 | 8 | 89* | 2 | 3 | 98
CC[n+]1c(/C=C/Nc2ccccc2)oc2ccc(OC)cc21 | 0 | -3 | -1 | -2 | 0 | -9 | / | /
c1ccc2c(c1)oc1c(-c3cccc4nccn34)cccc12 | 7 | / | -5 | 0 | / | 1 | / | /
COc1ccccc1N1CCN(Cc2nc3ccccc3c(=O)n2CC(C)=O)CC1 | -1 | -13 | 1 | -1 | 0 | -7 | / | / | GRK2 confirm 2=16;FAM quench SP=?
Cc1ccc(S(=O)(=O)Nc2cccc(C(=O)N3CCC(C(N)=O)CC3)c2)cc1 | -2 | -3 | 7 | -1 | 61* | 1 | 3 | 97
O=C(NNC(=O)c1ccccc1F)c1ccc2nc[nH]c2c1 | 1 | 11 | 1 | -3 | 0 | 4 | / | /
SMILES | LMPTP inh | Scp-1 inhibitor | DNMT1 inh | STEP block | GRK2 aptamer HTS | SUMO1-SIM PPI | GRK2 inh confirm | FAM quench CP1 | others
Cc1cc(N/C=C/C(=O)c2ccc(Br)cc2)no1 | 5 | -4 | 20 | 0 | 77* | -3 | -2 | 99
NS(=O)(=O)c1ccc(NC(=S)N2CCN(c3ccccc3Cl)CC2)cc1 | -1 | -11 | -2 | -2 | 48* | 8 | / | / | GRK2 confirm 2=2;FAM quench SP=334
COc1ccc(OC)c(CN2C(=O)c3ccccc3C2c2nnnn2C(C)C)c1 (centres undefined) | -2 | / | / | / | / | 1 | / | /
O=C(NCc1ccc(F)cc1)c1cc(C2CCCN(C(=O)c3ccc4ccccc4c3)C2)on1 (centres undefined) | 2 | / | -11 | -1 | / | -2 | / | /
CC(CNc1nc2ccccc2n2cnnc12)c1ccccc1 (centres undefined) | 1 | 5 | 2 | -1 | 42* | -5 | -3 | 103
COc1ccc2oc(C(=O)N(Cc3ccco3)Cc3cccs3)c(C)c2c1 | 5 | -11 | -4 | -2 | 80* | 13 | 0 | 97
O=C(NCc1ccccn1)C1COc2ccccc2O1 (centres undefined) | -2 | -8 | 1 | 5 | 90* | 2 | 3 | 89
COC(=O)C1CC(c2c(OC)cc(OC)cc2OC)=NO1 (centres undefined) | -2 | -4 | 2 | 2 | 0 | -2 | / | / | GRK2 confirm 2=17;FAM quench SP=99
NC(=O)c1cccc(-c2ccnc3c2CC(C(=O)Nc2cccc(Oc4ccccc4)c2)O3)c1 (centres undefined) | 3 | / | -25 | -1 | / | 8 | / | /
O=C(NC1CC1)C(=O)c1c[nH]c2ccccc12 | -1 | -2 | 5 | 0 | 2 | -1 | / | /
Cc1ccc2[nH]c(CNC(=O)C3CCCCC3)cc2c1 | 1 | -5 | -6 | 0 | 60* | -7 | 6 | 101
